Legend:
bovine SOD1 = assay: Inhibition of bovine SOD1 activity in pH 7.4 buffer; type: biochemical; details: 1 μM SOD1, 5 μM compound, 60 min, 37 °C, 1% DMSO
Method in brief: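 Bovine SOD1 (1 μM) was preincubated 60 min at 37 °C with 5 μM test compound in pH 7.4 buffer containing 1% DMSO. Activity was then measured with a SOD1-specific superoxide dismutase assay kit. Control was the same buffer with 1% DMSO. n ≥ 3, each condition in duplicate; results are mean ± SD.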

CcO [1] = assay: CcO activity in treated HeLa cells; type: cell-based, human; details: HeLa cells treated 24 h with 50 μM, then lysed
Method in brief: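 HeLa cells were treated 24 h with 50 μM test compound and lysed. Ferrocytochrome c (cytochrome c reduced with dithiothreitol) was added, and the absorbance change at 550 nm was followed, using a reduced–oxidized extinction difference of 21.84. One unit oxidizes […] at pH 7.4, 25 °C. Control was a blank containing 1% DMSO. Results are mean ± SD of at least three experiments in duplicate.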

CcO [2] = assay: CcO activity in lysates of untreated HeLa cells; type: biochemical, human; details: incubation for 30 min with 50 μM
Method in brief: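 Untreated HeLa cells were lysed, and lysates were incubated 30 min with 50 μM test compound. CcO activity was then read with a human CcO ELISA kit. Control was a blank containing 1% DMSO. Results are mean ± SD of at least three experiments, each condition in duplicate.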

tyrosinase from potato = assay: Tyrosinase activity; type: biochemical; details: 50 μM, incubation for 0–20 min
Method in brief: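 Tyrosinase was isolated and purified from potato. The enzyme extract was preincubated at 30 °C in 0.05 M phosphate buffer pH 6.8 containing 50 μM test compound. L-DOPA was added from a 5 mM solution. DOPAchrome formation was followed at 475 nm over time (ε = 3600), and the initial rate gave activity. Control was a blank with 1% DMSO.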

| SMILES | SOD1 activity, % of the control (bovine SOD1) [%] | CcO activity relative to control (CcO [1]) | CcO activity in lysates of untreated cells (CcO [2]) | reduction in tyrosinase activity relative to the control (tyrosinase from potato) |
| --- | --- | --- | --- | --- |
| CCN(CC)C(=S)S [DDC, diethyldithiocarbamate] | > 60 |  |  |  |
| [N-]=[N+]=[N-].[Na+] [NaN3] |  | complete inactivation of CcO | complete inactivation of CcO |  |
| [SH-].[SH-].[S]=[Mo]=[S] [TM, tetrathiomolybdate] |  | reduced to half of that of the control | partial | complete inactivation of the enzyme |

— article PMC6024207 (Chemical Science, 2016)
